Compound activity (PubChem BioAssay)
The full list was thinned out, with hits kept by preference.
UPR XBP1 act: activators of adaptive arm of unfolded protein response (XBP1); activation, % at 20 µM; CHO-XBP1 luciferase reporter, IRE1-XBP1 UPR activation, luminescence; percent of tunicamycin response, DMSO as zero; actives 0.33% (n = 330,000);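 active means versus positive control, 20 µM dose yields 30% or more activation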;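 further: 100% = tunicamycin at 10 µg/mL and 0% = DMSO only wells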
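incubation = overnight seeding at 37 °C, 6 h compound treatment at 37 °C | assay system = CHO-XBP1 cells stably carrying IRE1-XBP1-driven luciferase reporter | input = 1000 cells per well | detection = luciferase luminescence | dosing = single point, 20 µM final compound, 1% DMSO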
B2AR ag: activates human beta-2 adrenergic receptor causing internalization | Am2.2-beta2AR cells, FAP receptor internalization, flow cytometry | P07550 | response, % (test concentration not listed) | actives 0.43% (n = 340,000) | AID 504454;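 active means response above a set limit, near 3 SD of response in nonfluorescent compounds, cut at about 42% in these data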
Dynein cargo inh: dynein cargo transport inhibition; 3617.4 mouse cells, GR-EGFP nuclear translocation imaging; test concentration mostly 20 µM; stimulated with dexamethasone, 1 µM; hits give low values; z-score, hits read low; actives 0.47% (n = 220,000);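 active means plate z-score of nuclear minus cytoplasmic receptor signal below a set negative limit, without overly bright fluorescence or cell loss, cut at about -3.5 in these data, passing the limit was not always enough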;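 further: z-score of nuclear minus cytoplasmic ring GR-EGFP intensity difference per well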
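Buffer or medium – tet-free medium with charcoal-stripped serum · Signal – automated 10x imaging of fixed Hoechst-stained cells · Also added – dexamethasone agonist, 1.0 µM final, for 30 min · Incubation – induction 48 h, compound 1 h, agonist 30 min · Read-out – GR-EGFP nuclear translocation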
p-CIP stab down: lowers stability of the mouse p/CIP coactivator protein. actives 0.01% (n = 290,000). decrease of EGFP signal, % at 10 µM. Q05BA5. AID 1984. F442A p/CIP-EGFP cells, EGFP fluorescence, 16 h;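 active means EGFP signal decrease of at least 30% at 10 µM or well 3 SD below plate mean, unless failing retest; inactive means the rest, including hits failing retest or dose response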
Target sequence (Q05BA5 1-1403): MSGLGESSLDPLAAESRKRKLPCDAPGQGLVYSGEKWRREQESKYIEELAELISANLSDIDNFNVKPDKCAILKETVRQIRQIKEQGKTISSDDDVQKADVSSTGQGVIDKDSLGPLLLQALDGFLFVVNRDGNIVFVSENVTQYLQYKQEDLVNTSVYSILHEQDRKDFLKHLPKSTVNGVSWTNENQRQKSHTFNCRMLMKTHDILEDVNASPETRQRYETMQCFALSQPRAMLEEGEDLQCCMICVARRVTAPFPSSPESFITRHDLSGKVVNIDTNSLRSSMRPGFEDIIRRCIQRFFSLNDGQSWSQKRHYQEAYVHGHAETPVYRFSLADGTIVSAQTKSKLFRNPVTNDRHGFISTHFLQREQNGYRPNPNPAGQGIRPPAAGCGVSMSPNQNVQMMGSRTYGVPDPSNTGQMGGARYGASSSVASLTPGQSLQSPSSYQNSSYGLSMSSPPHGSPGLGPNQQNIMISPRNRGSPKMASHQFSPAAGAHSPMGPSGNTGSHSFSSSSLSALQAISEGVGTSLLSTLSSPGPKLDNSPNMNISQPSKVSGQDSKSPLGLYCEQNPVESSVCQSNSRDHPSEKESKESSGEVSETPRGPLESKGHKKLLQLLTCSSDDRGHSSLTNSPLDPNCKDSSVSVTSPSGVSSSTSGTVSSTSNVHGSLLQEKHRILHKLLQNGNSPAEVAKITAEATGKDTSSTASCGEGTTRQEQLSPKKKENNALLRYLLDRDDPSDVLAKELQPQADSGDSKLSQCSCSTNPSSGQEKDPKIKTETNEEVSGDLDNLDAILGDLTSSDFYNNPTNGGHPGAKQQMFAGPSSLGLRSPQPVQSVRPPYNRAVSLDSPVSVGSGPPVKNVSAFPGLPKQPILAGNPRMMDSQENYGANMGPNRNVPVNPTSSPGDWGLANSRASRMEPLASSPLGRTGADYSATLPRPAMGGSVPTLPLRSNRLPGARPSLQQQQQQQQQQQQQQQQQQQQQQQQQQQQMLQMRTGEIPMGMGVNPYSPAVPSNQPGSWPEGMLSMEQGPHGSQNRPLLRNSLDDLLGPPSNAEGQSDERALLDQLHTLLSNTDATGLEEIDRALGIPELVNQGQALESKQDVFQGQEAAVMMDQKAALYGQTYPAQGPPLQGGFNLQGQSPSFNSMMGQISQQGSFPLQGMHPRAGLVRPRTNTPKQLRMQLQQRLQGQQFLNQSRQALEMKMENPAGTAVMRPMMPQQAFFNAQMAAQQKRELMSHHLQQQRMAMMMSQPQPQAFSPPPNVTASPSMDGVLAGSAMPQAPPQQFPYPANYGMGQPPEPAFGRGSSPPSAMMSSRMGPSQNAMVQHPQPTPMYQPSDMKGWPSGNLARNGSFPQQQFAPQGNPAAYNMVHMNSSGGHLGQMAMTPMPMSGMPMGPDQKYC
CHOP inhibitor: blocks CHOP induction under ER stress; CHO-K1 CHOP-promoter luciferase, tunicamycin-induced, 15-18 h; inhibition, % at 10 µM; actives 3.8% (n = 220,000); AID 2732;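 active means compounds that reduced the stress-induced luciferase reporter signal by more than about 70% of percent inhibition, limit read from the data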;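 further: 0% = tunicamycin plus vehicle and 100% = wells without tunicamycin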
UPR CHOP act: activators of apoptotic arm of unfolded protein response (CHOP); CHO-CHOP luciferase reporter, UPR activation, luminescence; percent of tunicamycin response over DMSO baseline; activation, % at 10 µM; actives 0.34% (n = 330,000);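 active means at 10 µM dose, activation of 40% or more, normalized to positive control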;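 further: 100% = tunicamycin at 10 µg/mL and 0% = DMSO alone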
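assay system = CHO CHOP reporter cells | amount = 500 CHO-CHOP cells per well | buffer or medium = F12 with 10% FBS | incubation = 16-18 h cell attachment, then 6 h compound exposure, 37 °C | detection = luminescence read with Steady-Glo | read-out = percent activation relative to tunicamycin control | controls = tunicamycin high control, DMSO low control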
CHOP confirm: confirmation of CHOP induction inhibitors; inhibition, % at 10 µM; actives 45% (n = 2,100); CHO-CHOP promoter luciferase reporter, tunicamycin-induced, luminescence; shares compounds with CHOP inhibitor;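 active means mean of three repeat readings of reporter signal inhibition above a set limit, cut at about 70% in these data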;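 further: 0% = tunicamycin plus vehicle and 100% = wells lacking tunicamycin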
Active calls of the source: *; / = no result given.

SMILES | UPR XBP1 act | B2AR ag | Dynein cargo inh | p-CIP stab down | CHOP inhibitor | UPR CHOP act | CHOP confirm
Oc1ccc(Oc2ccc3c(C(F)(F)F)cc(C(F)(F)F)nc3n2)cc1 | -1 | -32 | -0.28 | 0 | 98* | 2 | 101*
CCC(=O)c1ccc(N2CCN(C(=O)c3ccc(F)cc3)CC2)c(F)c1 | -1 | -2 | 0.78 | -11 | 1 | -1 | /
Cc1cc(OCC(=O)N2CCC(C(N)=O)CC2)c2c(C)cc(=O)oc2c1 | 1 | 12 | / | -6 | / | -1 | /
CC(C)NC(=O)c1ccccc1NC(=O)/C=C/c1cccc([N+](=O)[O-])c1 | 26 | -15 | 0.014 | 0 | 107* | 0 | 111*
CC(C)NC(=O)c1nc2c(nnn2Cc2cccc(Cl)c2)c(=O)[nH]1 | -5 | 7 | / | -8 | / | 0 | /
O=C(COn1nnc2ccc(Cl)cc21)NC1CCS(=O)(=O)C1 (stereo unspecified) | -2 | -4 | / | / | / | -1 | /
CC(C)[C@H](NC(=O)c1ccccc1)C(=O)NCCc1ccccc1 | 4 | -1 | / | 1 | / | 2 | /
Cc1cccc(C(=O)c2cnc3ccccc3c2-c2ccccc2)c1 | 1 | 8 | 0.029 | 5 | 102* | 0 | 77*
CC1CCN(S(=O)(=O)c2ccc(C(=O)Nc3sccc3C(N)=O)cc2)CC1 | 0 | 8 | 0.03 | 9 | 97* | 5 | 58
CCSC1(SCC)N=C(N)C2(C#N)C(c3ccccc3)NC(C)=C(C)C12C#N (stereo unspecified) | / | 3 | -1 | 6 | -5 | / | /
CCCN1C=CC(=C2C(=O)c3ccccc3C2=O)C=C1 | -6 | 1 | -1.4 | -4 | 103* | -9 | 126*
O=C(N/N=C/c1ccc(-c2cccc(C(F)(F)F)c2)o1)c1ccccc1Br | -2 | -49 | 0.05 | -11 | 42 | 0 | /
O=C1CC(c2ccc(Cl)cc2)Oc2ccc(Cl)cc21 (stereo unspecified) | / | 5 | / | / | / | / | /
O=C(Nc1nnc(Cc2ccccc2F)s1)Nc1ccccc1F | 3 | -3 | / | 2 | / | 4 | /
CCN(CC)S(=O)(=O)c1ccc(N2CCc3ccccc3C2)nc1 | -2 | -3 | / | -10 | / | 15 | /
CC(C)(C)c1ccc(O)c(N=Cc2cc(Br)ccc2O)c1 | -11 | 8 | 0.43 | -8 | 98* | -5 | 112*
O=[N+]([O-])c1cc2oc3c(c2c(C=NCc2ccccc2)c1O)CCCC3 | -1 | -36 | -1.3 | -21 | 99* | 1 | 8
O=[N+]([O-])c1ccc(/C=N/N=C/c2ccc([N+](=O)[O-])o2)o1 | / | -23 | -3.6* | -6 | 108* | / | 134*
CC(C)=CCc1c(O)cc2oc3c(CC=C(C)C)c(O)c(O)c(CC=C(C)C)c3c(=O)c2c1O | 2 | 21 | -0.95 | -15 | 97* | 8 | 120*
Cc1cc(C2=NNC(=NC3CC3)SC2)c(C)n1-c1ccccc1F | -7 | -14 | -2 | -19 | 105* | -12 | 125*
COc1cc(OC)c(NC(=O)c2ccccc2F)cc1Cl | 0 | -7 | -1.7 | -5 | 5 | 3 | /
O=C(c1ccc(S(=O)(=O)Cc2cc(F)ccc2F)c([N+](=O)[O-])c1)N1CCCCC1 | -2 | -13 | -0.28 | 2 | 27 | 3 | /
Cc1ccc(-n2ccc(=O)c(-c3ccnc(SCc4cccc(Cl)c4)n3)n2)cc1 | -2 | -5 | -0.32 | -3 | 98* | 0 | 54
COc1ccc(OCCNS(=O)(=O)c2ccc3oc4ccccc4c3c2)cc1 | -2 | 3 | 2.2 | -1 | 28 | -2 | /
CCOC(=O)c1sc(NC(=O)Nc2ccccc2F)nc1C | -7 | 11 | -0.1 | -4 | 102* | -2 | 44
SMILES | UPR XBP1 act | B2AR ag | Dynein cargo inh | p-CIP stab down | CHOP inhibitor | UPR CHOP act | CHOP confirm
CCCCOc1ccc(S(=O)(=O)NNC(=O)C2Cc3c(ccc4ccccc34)O2)cc1 (stereo unspecified) | -1 | -2 | -0.23 | -2 | 98* | -1 | 59
CC[C@H](C)[C@H]1CNC(=O)C(=O)N1CC1CCN(CCc2ccccc2)CC1 | / | -6 | / | / | / | / | /
Cc1cc(C)c2c(ccc3ccccc32)n1 | / | -1 | / | / | / | / | /
CCCCCCN1C=CC(=C2C(=O)c3ccccc3C2=O)C=C1 | -14 | -5 | 1.8 | 7 | 99* | -8 | 102*
CCOC(=O)c1sc(NC(=O)Nc2ccc(Cl)cc2)cc1C | 4 | 5 | 1 | -2 | 108* | 14 | 30
Cc1cc(C2(c3ccc(O)c(C)c3)C(=O)Nc3ccccc32)ccc1O | 1 | 4 | -2.7 | -1 | 105* | 1 | 119*
Cc1cc(/C=N/n2cnnc2)c(C)n1-c1ccc(OCc2ccc(F)cc2)cc1 | 4 | 0 | 0.18 | -19 | / | 10 | 111*
COc1ccc(NC(=O)CN2CCCC(C)C2)c([N+](=O)[O-])c1 (stereo unspecified) | 2 | -1 | -0.12 | 4 | 101* | 3 | 40
Cc1ccc(-n2nc3c(c2NC(=O)c2cc4ccccc4o2)CS(=O)(=O)C3)cc1 | -4 | 3 | / | -4 | / | 0 | /
CC[C@@H](C)[C@H]1O[C@]2(CC[C@@H]1C)C[C@@H]1C[C@@H](C/C=C(\C)[C@@H](O[C@H]3C[C@H](OC)[C@@H](O[C@H]4C[C@H](OC)[C@@H](O)[C@H](C)O4)[C@H](C)O3)[C@@H](C)/C=C/C=C3\CO[C@@H]4[C@H](O)C(C)=C[C@@H](C(=O)O1)[C@]34O)O2 | / | / | / | / | 4 | / | /
COc1ccccc1/C=c1\sc2nc(-c3cccs3)nn2c1=O | / | / | -0.57 | / | / | / | /
N#C/C(C(N)=O)=C1/SC=C(c2ccccc2)N1c1ccccc1 | 2 | 2 | -0.91 | -7 | 12 | 1 | /
CC1CCN(C(=O)COC(=O)Cc2ccc(Br)cc2)CC1 | -3 | -6 | / | -5 | / | 0 | /
O=C(NCCCCl)C1CC(=O)N(CCc2ccc(F)cc2)C1 (stereo unspecified) | -5 | -12 | / | -5 | / | 4 | /
CC(OC(=O)CNC(=O)c1ccc2ccccc2c1)C(=O)N(C)C1CCCCC1 (stereo unspecified) | -2 | 1 | / | / | / | -1 | /
Cc1ccc(-c2noc(CCCc3ccccc3)n2)cc1 | 0 | 3 | -0.12 | -7 | 24 | 3 | /
Clc1ccccc1/C=N/NC1=Nc2cccc3cccc1c23 | 15 | -11 | -1.5 | -5 | 98* | 8 | -22
COc1ccccc1CN1CC(C(=O)N2CCC(C(=O)c3ccccc3)CC2)CCC1=O (stereo unspecified) | -5 | -1 | / | -36 | / | 0 | /
CCCc1cc(=O)[nH]c(Nc2ccc(N3CCCCC3)cc2)n1 | -1 | -2 | -0.082 | 2 | 107* | -3 | 94*
